Reference: ChEMBL document CHEMBL3853270, “Influence of Birch Bark Triterpenes on Keratinocytes and Fibroblasts from Diabetic and Nondiabetic Donors” (2016)
The source made the active and inactive calls. The calls are words filed in the database; no cut-off is given here.

Legend:
[1] = system: Fibroblast; assay: Effect on growth factor related gene expression in non-diabetic adult human primary fibroblasts assessed as GDF15 mRNA levels at 9.81 uM after 6 hrs by qPCR analysis; assay type: functional
How it was run: (§1)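 Primary human dermal fibroblasts (young or adult nondiabetic, adult diabetic donor) were treated for 6 h against a 0.1% DMSO solvent control. RNA from 320 000 cells per sample was measured by Fluidigm Biomark high-throughput qPCR. Values are fold change relative to solvent control, from four independent experiments, with SD. One-way ANOVA with Bonferroni post-test was applied.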

[2] = system: Keratinocyte; assay: Effect on antioxidant related gene expression in diabetic adult human primary keratinocytes assessed as SOD2 mRNA levels at 9.81 uM after 6 hrs by qPCR analysis; assay type: functional
[3] = system: Keratinocyte; assay: Effect on pro-inflammatory related gene expression in diabetic adult human primary keratinocytes assessed as IL1B mRNA levels at 1.96 uM after 6 hrs by qPCR analysis; assay type: functional
[4] = system: Fibroblast; assay: Effect on growth factor related gene expression in non-diabetic young human primary fibroblasts assessed as GDF15 mRNA levels at 9.81 uM after 6 hrs by qPCR analysis; assay type: functional; how it was run: as §1
[5] = system: Fibroblast; assay: Effect on adhesion molecules related gene expression in diabetic adult human primary fibroblasts assessed as VCAM1 mRNA levels at 9.81 uM after 6 hrs by qPCR analysis; assay type: functional
How it was run: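 Dermal fibroblasts from nondiabetic adult and diabetic adult donors, exposed for 6 h at 1.96 or 9.81 μM. ICAM-1 and VCAM-1 mRNA measured by standard qRT-PCR, n = 3. Fold change versus 0.1% DMSO control, SD, one-way ANOVA with Bonferroni post-test.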

[6] = Effect on wound healing activity in diabetic adult human primary keratinocytes assessed as upregulation of IL8 protein levels at 1.96 uM after 24 hrs by bead-based suspension array analysis; assay type: functional; conditions: Keratinocyte
[7] = Effect on wound healing activity in non-diabetic adult human primary keratinocytes assessed as upregulation of MIP1alpha protein levels at 1.96 uM after 24 hrs by bead-based suspension array analysis; assay type: functional; conditions: Keratinocyte
[8] = system: Fibroblast; assay: Effect on growth factors related gene expression in non-diabetic adult human primary fibroblasts assessed as FGF2 mRNA levels at 1.96 uM after 6 hrs by qPCR analysis; assay type: functional; how it was run: as §1
[9] = system: Fibroblast; assay: Effect on antioxidant related gene expression in non-diabetic young human primary fibroblasts assessed as NFE2L2 mRNA levels at 9.81 uM after 6 hrs by qPCR analysis; assay type: functional
[10] = system: Fibroblast; assay: Effect on MMP1 mRNA expression levels in non-diabetic young human primary fibroblasts at 9.81 uM after 6 hrs by qPCR analysis; assay type: functional
How it was run: (§2)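 Primary dermal fibroblasts from one nondiabetic young, one nondiabetic adult and one diabetic adult donor; 320 000 cells per sample, 6 h at 1.96 or 9.81 μM. RNA measured on a high-throughput qPCR chip. Fold change versus 0.1% DMSO control, four independent experiments, SD, one-way ANOVA with Bonferroni post-test.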

[11] = biological target: Ras-related C3 botulinum toxin substrate 1 (Homo sapiens) (UniProt P63000); assay: Activation of Rac1 in human diabetic primary keratinocytes at 10 nM after 20 mins by immunoblot method
How it was run: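 Primary keratinocytes from a diabetic adult donor (NHK-d), exposed 20 min. Lysed in glycerol/Tris pH 7.4/NaCl/NP-40/MgCl2/PMSF buffer and cleared at 4 °C. Supernatant incubated 1 h at 4 °C with glutathione-sepharose beads carrying GST-PAK to pull down active GTP-bound Rac1. Blotted on a 13% gel, probed with anti-Rac1 (1:2.000) and detected by ECL; total Rac1 also measured. CNF1 (2 nM) positive control, n = 3.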

[12] = system: Keratinocyte; assay: Effect on MMP1 mRNA expression levels in non-diabetic adult human primary keratinocytes at 1.96 uM after 6 hrs by qPCR analysis; assay type: functional
How it was run: (§3)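 Primary keratinocytes from nondiabetic young and adult and diabetic adult donors; 400 000 cells per sample, 6 h exposure at 1.96 or 9.81 μM. RNA extracted and read on a high-throughput qPCR chip. Results are fold change versus 0.1% DMSO solvent control from 5−7 independent experiments over two donors per group, SD, one-way ANOVA with Bonferroni post-test.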

[13] = system: Keratinocyte; assay: Effect on growth factor related gene expression in non-diabetic adult human primary keratinocytes assessed as GDF15 mRNA levels at 1.96 uM after 6 hrs by qPCR analysis; assay type: functional
How it was run: (§4)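 Primary human keratinocytes (nondiabetic young or adult, diabetic adult donors) were exposed to compound for 6 h, with 0.1% DMSO as solvent control. Total RNA came from 400 000 cells per sample and was assayed on a Fluidigm Biomark high-throughput qPCR chip. Results are fold change vs solvent control, from 2−4 independent experiments on two donors per group, with SD. Groups were compared by one-way ANOVA with Bonferroni post-test.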

[14] = system: Keratinocyte; assay: Effect on MMP1 mRNA expression levels in non-diabetic young human primary keratinocytes at 9.81 uM after 6 hrs by qPCR analysis; assay type: functional; how it was run: as §3
[15] = system: Keratinocyte; assay: Effect on AQP3 mRNA expression levels in non-diabetic adult human primary keratinocytes at 9.81 uM after 6 hrs by qPCR analysis; assay type: functional; how it was run: as §3
[16] = system: Fibroblast; assay: Effect on pro-inflammatory related gene expression in non-diabetic adult human primary fibroblasts assessed as PTGS2 mRNA levels at 1.96 uM after 6 hrs by qPCR analysis; assay type: functional
[17] = system: Keratinocyte; assay: Effect on chemokines related gene expression in non-diabetic young human primary keratinocytes assessed as CXCL10 mRNA levels at 1.96 uM after 6 hrs by qPCR analysis; assay type: functional; how it was run: as §4
[18] = system: Fibroblast; assay: Effect on chemokines related gene expression in non-diabetic young human primary fibroblasts assessed as WDR26 mRNA levels at 1.96 uM after 6 hrs by qPCR analysis; assay type: functional; how it was run: as §1
[19] = Effect on wound healing activity in non-diabetic adult human primary fibroblasts assessed as upregulation of MIF protein levels at 1.96 uM after 24 hrs by bead-based suspension array analysis; assay type: functional; conditions: Fibroblast
[20] = Effect on wound healing activity in non-diabetic adult human primary keratinocytes assessed as upregulation of IL8 protein levels at 1.96 uM after 24 hrs by bead-based suspension array analysis; assay type: functional; conditions: Keratinocyte
[21] = system: Keratinocyte; assay: Effect on pro-inflammatory related gene expression in non-diabetic adult human primary keratinocytes assessed as IL1R1 mRNA levels at 9.81 uM after 6 hrs by qPCR analysis; assay type: functional
[22] = system: Keratinocyte; assay: Effect on transcription factor related gene expression in diabetic adult human primary keratinocytes assessed as JUN mRNA levels at 1.96 uM after 6 hrs by qPCR analysis; assay type: functional
[23] = system: Fibroblast; assay: Effect on antiinflammatory related gene expression in non-diabetic adult human primary fibroblasts assessed as NFKBIA mRNA levels at 1.96 uM after 6 hrs by qPCR analysis; assay type: functional; how it was run: as §2
[24] = system: Keratinocyte; assay: Effect on chemokines related gene expression in non-diabetic young human primary keratinocytes assessed as IL8 mRNA levels at 9.81 uM after 6 hrs by qPCR analysis; assay type: functional; how it was run: as §4
[25] = system: Fibroblast; assay: Effect on antioxidant related gene expression in non-diabetic adult human primary fibroblasts assessed as SOD2 mRNA levels at 1.96 uM after 6 hrs by qPCR analysis; assay type: functional
[26] = system: Keratinocyte; assay: Effect on cellular connection related gene expression in non-diabetic adult human primary keratinocytes assessed as GJB2 mRNA levels at 9.81 uM after 6 hrs by qPCR analysis; assay type: functional
[27] = system: Fibroblast; assay: Effect on growth factor related gene expression in diabetic adult human primary fibroblasts assessed as GDF15 mRNA levels at 9.81 uM after 6 hrs by qPCR analysis; assay type: functional; how it was run: as §1

Q: Which results are given for `C=C(C)[C@@H]1CC[C@]2(CO)CC[C@]3(C)[C@H](CC[C@@H]4[C@@]5(C)CC[C@H](O)C(C)(C)[C@@H]5CC[C@]43C)[C@@H]12` [BETULIN]?
A: fold change (FC) [1]: 3.2; fold change (FC) [2]: 1.6; fold change (FC) [3]: 0.8; fold change (FC) [4]: 5.1; fold change (FC) [5]: 1.3; Activity [6]: Active; Activity [7]: Active; fold change (FC) [8]: 2.9; fold change (FC) [9]: 1.4; fold change (FC) [10]: 1; Activity [11]: Active; fold change (FC) [12]: 1; fold change (FC) [13]: 1; fold change (FC) [14]: 1; fold change (FC) [15]: 0.8; fold change (FC) [16]: 146; fold change (FC) [17]: 1.9; fold change (FC) [18]: 1.1; Activity [19]: Active; Activity [20]: Active; fold change (FC) [21]: 0.9; fold change (FC) [22]: 1.2; fold change (FC) [23]: 7.5; fold change (FC) [24]: 21.8; fold change (FC) [25]: 18; fold change (FC) [26]: 0.8; fold change (FC) [27]: 1.8
